Assay results as given in ChEMBL document CHEMBL4257448, “Deciphering the origins of molecular toxicity of combretastatin A4 and its glycoconjugates: interactions with major drug transporters and their safety profiles in vitro and in vivo” (Medchemcomm, 2017).
pIC50: −log10 of the molar value.

Columns and labels:
Mus musculus = assay: Ratio of compound MTD to CA4 MTD in ip dosed DBA/2 mouse assessed as reduction in 15% body weight administered as daily dose for 3 days; type: ADME, organism-based; settings: in vivo, 72 h
[1] = Cytotoxicity against HEK293FT cells assessed as reduction in cell viability up to 20 uM; type: cell-based; settings: human
[2] = target: T1, Solute carrier organic anion transporter family member 2B1 (Homo sapiens, UniProt O94956); assay: Substrate activity at human OATP2B1 expressed in HEK293 cells assessed as compound uptake by HPLC-UV method relative to control; type: ADME, cell-based
T1 sequence (O94956 whole entry): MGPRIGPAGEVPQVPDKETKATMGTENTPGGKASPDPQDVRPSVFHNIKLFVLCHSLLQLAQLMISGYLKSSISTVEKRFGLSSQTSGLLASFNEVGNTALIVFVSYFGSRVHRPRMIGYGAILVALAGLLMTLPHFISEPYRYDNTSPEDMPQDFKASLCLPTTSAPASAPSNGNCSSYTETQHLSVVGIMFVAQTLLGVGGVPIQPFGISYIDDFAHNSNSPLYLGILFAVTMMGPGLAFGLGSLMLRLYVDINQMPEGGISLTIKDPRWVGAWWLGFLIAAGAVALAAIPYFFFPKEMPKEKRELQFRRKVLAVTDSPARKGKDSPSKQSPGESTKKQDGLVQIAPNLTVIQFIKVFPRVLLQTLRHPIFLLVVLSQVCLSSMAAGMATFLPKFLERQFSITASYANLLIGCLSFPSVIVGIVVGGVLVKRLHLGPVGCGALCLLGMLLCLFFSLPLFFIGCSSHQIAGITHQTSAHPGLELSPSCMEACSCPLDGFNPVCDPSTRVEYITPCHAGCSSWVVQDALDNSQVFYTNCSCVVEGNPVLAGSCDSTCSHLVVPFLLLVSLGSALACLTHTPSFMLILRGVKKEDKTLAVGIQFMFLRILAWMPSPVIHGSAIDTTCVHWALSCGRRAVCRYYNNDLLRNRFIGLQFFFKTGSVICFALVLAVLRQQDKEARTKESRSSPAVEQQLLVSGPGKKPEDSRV

[3] = target: T2, Organic anion transporter 3 (Homo sapiens, UniProt Q8TCC7); assay: Inhibition of human OAT3 expressed in HEK293 cells assessed as 6-CF uptake after 5 mins by fluorescence assay; type: cell-based; settings: for inhibition (INH): human, hek293, 5 min
T2 sequence (Q8TCC7 whole entry): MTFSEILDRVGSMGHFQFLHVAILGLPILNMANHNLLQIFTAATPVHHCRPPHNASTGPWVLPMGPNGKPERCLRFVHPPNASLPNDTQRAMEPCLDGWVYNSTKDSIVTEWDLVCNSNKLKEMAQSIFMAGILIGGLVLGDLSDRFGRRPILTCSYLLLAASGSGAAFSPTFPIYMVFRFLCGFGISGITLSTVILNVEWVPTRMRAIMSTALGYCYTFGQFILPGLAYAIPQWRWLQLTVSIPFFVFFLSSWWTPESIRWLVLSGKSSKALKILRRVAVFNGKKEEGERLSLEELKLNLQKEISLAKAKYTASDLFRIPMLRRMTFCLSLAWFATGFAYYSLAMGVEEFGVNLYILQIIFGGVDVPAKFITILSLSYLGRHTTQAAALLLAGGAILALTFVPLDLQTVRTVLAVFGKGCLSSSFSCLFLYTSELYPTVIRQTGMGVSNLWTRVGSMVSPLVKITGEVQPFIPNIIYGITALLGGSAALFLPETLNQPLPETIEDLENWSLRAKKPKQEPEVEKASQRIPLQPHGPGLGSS
Method in brief: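 Stably transfected HEK293 cells (human OAT1, OAT3, OCT1, OCT2, OATP1B3, OATP2B1) and mock cells were assayed 16 h after seeding in HEPES uptake buffer, pH 7.2, with fluorescent probe ± compound. Incubation was 5 min for OAT1/3 and OATPs, and 10 min for OCT1/2. Reference inhibitors were probenecid (OATs), quinine (OCTs) and rifampicin (OATPs). Uptake was stopped with ice-cold PBS and cells were lysed in Tris/Triton. Fluorescence was normalised to BCA protein; triplicates, repeated 2–3 times.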

[4] = Ratio of CA4 aqueous solubility to test compound aqueous solubility; type: physicochemical; settings: buffer
[5] = Drug uptake in mock transfected HEK293 cells in presence of OATP2B1 inhibitor rifampicin by HPLC-UV method; type: ADME, cell-based; settings: human
[6] = target: T1, Solute carrier organic anion transporter family member 2B1; assay: Substrate activity at human OATP2B1 expressed in HEK293 cells assessed as compound uptake in presence of OATP2B1 inhibitor rifampicin by HPLC-UV method; type: ADME, cell-based
HT-29 = assay: […] for human HT-29 cells assessed as reduction in cell viability after 72 hrs by MTT assay; type: functional
Method in brief: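 HT29 cells were cultured in RPMI-1640 with glutamine and 10% FBS, seeded at 2000–7500 cells/well, and exposed for 72 h to drug in DMSO (final DMSO <0.1%). MTT was added at 0.83 mg mL−1 final and incubated overnight, then cells were lysed in SDS/HCl and read at 570 nm. Survival was expressed as percent of drug-free control; five replicate wells.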

HEK293 = assay: Toxicity in HEK293 cells assessed as effect on total protein up to 200 uM after 10 mins; type: cell-based; settings: human, hek293, 10 min
Method in brief: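 HEK293-mock cells were exposed to 100 or 200 μM for 10 min, and total cellular protein was then measured.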

[7] = Drug uptake in mock transfected HEK293 cells by HPLC-UV assay; type: ADME, cell-based; settings: human

SMILES | Ratio (Mus musculus) | Activity [1] | Drug uptake [2] [%] | pIC50 [3] | inhibition (INH) [3] | Ratio [4] | Drug uptake [5] | Drug uptake [6] | Ratio IC50 (HT-29) | Activity (HEK293) | Drug uptake [7]
COc1ccc(/C=C\c2cc(OC)c(OC)c(OC)c2)cc1O[C@@H]1O[C@H](CO)[C@@H](O)[C@H](O)[C@H]1O | 16 | Toxic | 60 | < 3.70 | Dose-dependent effect | 610 | Active | Active | 9.59 | Non-Toxic | 
COc1ccc(/C=C\c2cc(OC)c(OC)c(OC)c2)cc1O [COMBRETASTATIN A4] |  | Toxic |  | 4.79 | Dose-dependent effect |  |  |  |  | Non-Toxic | Active
